Consider three compounds from article PMC6437231 (Diabetes Therapy, 2019).

Data set [1] is classed as in vivo, human. The following applies: one-compartment model, 7 multiple-dose trials, s.c. In short, it runs like this: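 Steady-state s.c. plasma data from seven multiple-dose trials, with dose escalation 0.25 > 0.5 > 1.0 mg (one trial to 1.5 mg). One-compartment mixed-effects model parameterised as CL/F, V/F and ka, each with inter-individual variability. […] Log-additive residual error; values with CWRES >6 excluded.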

The test system of data set [2] is plasma albumin. As to conditions: ref [5]; cited from earlier work.
Data set [3] is classed as in vivo, human. As to conditions: final two-compartment model. In short, it runs like this: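 Plasma semaglutide (LC–MS/MS) from 353 subjects in 9 trials with s.c. and i.v. dosing. Mixed-effects two-compartment model with first-order absorption and elimination; i.v. doses treated as a central bolus. Log-normal inter-individual variability on ka, CL, Q, Vc and Vp; (weight/85 kg) exponent on CL, Q, Vc and Vp; product strength (1, 1.34, 3, 10 mg/mL) on ka. Covariates kept at 10% alpha; CWRES >6 excluded; log-additive residual error.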

The conditions of data set [4]: ref [6], cited from earlier work.
For data set [5] the following is noted: population PK model; ref [9]; cited from earlier work.
The conditions of data set [6]: cited from earlier work.
The mark [7] stands for this setting: s.c., trial 7 drug product strength.
Setting [8] is: one-compartment model from phase 3a trials.

Turning to `CC[C@H](C)[C@H](NC(=O)[C@H](Cc1ccccc1)NC(=O)[C@H](CCC(=O)O)NC(=O)[C@H](CCCCNC(=O)COCCOCCNC(=O)COCCOCCNC(=O)CC[C@H](NC(=O)CCCCCCCCCCCCCCCCC(=O)O)C(=O)O)NC(=O)[C@H](C)NC(=O)[C@H](C)NC(=O)[C@H](CCC(N)=O)NC(=O)CNC(=O)[C@H](CCC(=O)O)NC(=O)[C@H](CC(C)C)NC(=O)[C@H](Cc1ccc(O)cc1)NC(=O)[C@H](CO)NC(=O)[C@H](CO)NC(=O)[C@@H](NC(=O)[C@H](CC(=O)O)NC(=O)[C@H](CO)NC(=O)[C@@H](NC(=O)[C@H](Cc1ccccc1)NC(=O)[C@@H](NC(=O)CNC(=O)[C@H](CCC(=O)O)NC(=O)C(C)(C)NC(=O)[C@@H](N)Cc1cnc[nH]1)[C@@H](C)O)[C@@H](C)O)C(C)C)C(=O)N[C@@H](C)C(=O)N[C@@H](Cc1c[nH]c2ccccc12)C(=O)N[C@@H](CC(C)C)C(=O)N[C@H](C(=O)N[C@@H](CCCNC(=N)N)C(=O)NCC(=O)N[C@@H](CCCNC(=N)N)C(=O)NCC(=O)O)C(C)C` [semaglutide], the “Absorption rate constant (ka)” value in data set [1] (267 subjects) came out at 0.0296 h⁻¹. The “Apparent clearance (CL/F), healthy volunteer with body weight of 85 kg” value in data set [1] is on record as 0.0415 L/h. In addition, in data set [2], the “Bound to plasma albumin” value is recorded as “more than 99%”. Also, in data set [3] (9 trials, body weight 85 kg), the “Central volume (Vc)” value is given as 3.59 L and the “Peripheral volume (Vp)” value is given as 4.10 L. In addition, the “Higher CL in subjects with type 2 diabetes compared to healthy subjects” value in data set [3] (95% CI 9–16%) is given as 12%. For the same compound, the “Body weight effect on Vc and Vp” value in data set [3] (exponent of (weight/85 kg)) worked out at 0.923. Also, the “T2D effect on ka” value in data set [3] (factor, T2D vs normoglycaemia) came to 0.544. In addition, the “Injection site effect on F” value in data set [3] (factor, thigh vs abdomen) was 0.883. In addition, in data set [3] (setting [7]), the “Drug product strength effects on ka, 3 mg” value amounted to 0.0526 and the “Drug product strength effects on ka, 10 mg” value amounted to 0.139. Also, the “Bioavailability estimated by the final model” value in data set [3] (s.c., 95% CI 0.80–0.90) was 85%. The “Lower bioavailability when using the thigh compared with the abdomen” value in data set [3] (s.c., 95% CI 0.84–0.92) turned out to be 12%. In addition, the “Total volume of distribution (Vc + Vp)” value in data set [3] (typical subject with T2D, 85 kg) was “approximately 8 L”. Moreover, in data set [4] (setting [8]), the “CL/F for subject with T2D and body weight of 85 kg” value is given as 0.0478 L/h; the “Total volume/F (V/F)” value was 12.2 L. The “Inter-individual variability in clearance” value in data set [4] (phase 3 analysis, CV) is 12.9%.
In the case of dulaglutide, in data set [5], the “Greater CL compared to semaglutide” value is “approximately 50%”; the “Interindividual variability, coefficient of variation (CV) for CL” value was 40.5%; the “Lower volume of distribution compared to semaglutide” value is 20%; the “Slower absorption compared to semaglutide” value is on record as “approximately threefold”.
Consider liraglutide, for which the “Elimination compared with semaglutide” value in data set [6] (population PK model, ref [10]) is listed as “much faster elimination”. In addition, the “Bioavailability after administration in the thigh versus the abdomen” value in data set [6] (ref [16]) is listed as “slightly lower”.
